For 2 compounds, inhibition results are on record in ChEMBL document CHEMBL3046621, “Fungicidal sesquiterpene dialdehyde cinnamates from Pseudowintera axillaris” (2006).

What is called inhibition is the drop in the measured response relative to a control, in per cent.

Structures are written as SMILES.

Common to all, as to assay type: functional
For assay [1], the system named is Phytophthora infestans. The assay is described as follows: Antifungal activity against Phytophthora infestans assessed as inhibition of late tomato blight disease on tomato cultivar Rutgers plants at 25 ppm measured 24 hr post fungal inoculation relative to untreated control. In outline:
(§1)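 Whole-plant protectant test: pure compounds in acetone, serially diluted in acetone to 6.25, 25 or 100 ppm and applied to plants.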

Assay [2] deals with Plasmopara viticola. As to the kind of experiment: Antifungal activity against Plasmopara viticola assessed as inhibition of grape downy mildew disease on vines cultivar Carignane plants at 25 ppm measured 24 hr post fungal inoculation relative to untreated control. In outline:
as §1

Assay [3] relates to Zymoseptoria tritici. As to the kind of experiment: Antifungal activity against Zymoseptoria tritici assessed as inhibition of wheat leaf spot disease on wheat cultivar Yuma at 25 ppm measured 24 hr post fungal inoculation relative to untreated control. In outline: as §1
The test system of assay [4] is Phytophthora infestans. As to the kind of experiment: Antifungal activity against Phytophthora infestans assessed as inhibition of late tomato blight disease on tomato cultivar Rutgers plants at 25 ppm measured 96 hr post fungal inoculation relative to untreated control. In short, it runs like this: as §1
For assay [5], the system named is Parastagonospora nodorum. The assay is described as follows: Antifungal activity against Phaeosphaeria nodorum assessed as inhibition of glume blotch disease on wheat cultivar Yuma plants at 25 ppm measured 96 hr post fungal inoculation relative to untreated control. In short, it runs like this: as §1
Assay [6] concerns Plasmopara viticola. As to the kind of experiment: Antifungal activity against Plasmopara viticola assessed as inhibition of grape downy mildew disease on vines cultivar Carignane plants at 100 ppm measured 24 hr post fungal inoculation relative to untreated control. In short, it runs like this:
as §1

Assay [7] concerns Phytophthora infestans. The assay is described as follows: Antifungal activity against Phytophthora infestans assessed as inhibition of late tomato blight disease on tomato cultivar Rutgers plants at 100 ppm measured 24 hr post fungal inoculation relative to untreated control. In outline: as §1
The test system of assay [8] is Puccinia graminis f. tritici. The assay is described as follows: Antifungal activity against Puccinia graminis f. tritici assessed as inhibition of wheat stem rust disease on wheat cultivar Yuma at 25 ppm measured 24 hr post fungal inoculation relative to untreated control. In short, it runs like this:
as §1

For assay [9], the system named is Plasmopara viticola. As to the kind of experiment: Antifungal activity against Plasmopara viticola assessed as inhibition of grape downy mildew disease on vines cultivar Carignane plants at 25 ppm measured 96 hr post fungal inoculation relative to untreated control. In short, it runs like this: as §1
For assay [10], the system named is Parastagonospora nodorum. The assay is described as follows: Antifungal activity against Phaeosphaeria nodorum assessed as inhibition of glume blotch disease on wheat cultivar Yuma plants at 100 ppm measured 96 hr post fungal inoculation relative to untreated control. In short, it runs like this: as §1
The test system of assay [11] is Zymoseptoria tritici. The assay is described as follows: Antifungal activity against Zymoseptoria tritici assessed as inhibition of wheat leaf spot disease on wheat cultivar Yuma at 100 ppm measured 24 hr post fungal inoculation relative to untreated control. In outline:
as §1

For assay [12], the system named is Puccinia graminis f. tritici. As to the kind of experiment: Antifungal activity against Puccinia graminis f. tritici assessed as inhibition of wheat stem rust disease on wheat cultivar Yuma at 100 ppm measured 24 hr post fungal inoculation relative to untreated control. In short, it runs like this:
as §1

The test system of assay [13] is Parastagonospora nodorum. The assay is described as follows: Antifungal activity against Phaeosphaeria nodorum assessed as inhibition of glume blotch disease on wheat cultivar Yuma plants at 100 ppm measured 24 hr post fungal inoculation relative to untreated control. In short, it runs like this:
as §1

In assay [14] the test system is Phytophthora infestans. The assay is described as follows: Antifungal activity against Phytophthora infestans assessed as inhibition of late tomato blight disease on tomato cultivar Rutgers plants at 100 ppm measured 96 hr post fungal inoculation relative to untreated control. In outline: as §1
In assay [15] the test system is Parastagonospora nodorum. As to the kind of experiment: Antifungal activity against Phaeosphaeria nodorum assessed as inhibition of glume blotch disease on wheat cultivar Yuma plants at 25 ppm measured 24 hr post fungal inoculation relative to untreated control. In short, it runs like this: as §1
For assay [16], the system named is Plasmopara viticola. As to the kind of experiment: Antifungal activity against Plasmopara viticola assessed as inhibition of grape downy mildew disease on vines cultivar Carignane plants at 100 ppm measured 96 hr post fungal inoculation relative to untreated control. In outline: as §1
Assay [17] has as its system Phytophthora infestans. The assay is described as follows: Antifungal activity against Phytophthora infestans assessed as inhibition of late tomato blight disease on tomato cultivar Rutgers plants at 6.25 ppm measured 24 hr post fungal inoculation relative to untreated control. In short, it runs like this: as §1
Assay [18] deals with Phytophthora infestans. The assay is described as follows: Antifungal activity against Phytophthora infestans assessed as inhibition of late tomato blight disease on tomato cultivar Rutgers plants at 6.25 ppm measured 96 hr post fungal inoculation relative to untreated control. In outline:
as §1

Assay [19] has as its system Parastagonospora nodorum. As to the kind of experiment: Antifungal activity against Phaeosphaeria nodorum assessed as inhibition of glume blotch disease on wheat cultivar Yuma plants at 6.25 ppm measured 24 hr post fungal inoculation relative to untreated control. In outline: as §1
The test system of assay [20] is Puccinia graminis f. tritici. As to the kind of experiment: Antifungal activity against Puccinia graminis f. tritici assessed as inhibition of wheat stem rust disease on wheat cultivar Yuma at 6.25 ppm measured 24 hr post fungal inoculation relative to untreated control. In outline: as §1
In assay [21] the test system is Puccinia graminis f. tritici. The assay is described as follows: Antifungal activity against Puccinia graminis f. tritici assessed as inhibition of wheat stem rust disease on wheat cultivar Yuma at 6.25 ppm measured 96 hr post fungal inoculation relative to untreated control. In outline:
as §1

Assay [22] has as its system Plasmopara viticola. As to the kind of experiment: Antifungal activity against Plasmopara viticola assessed as inhibition of grape downy mildew disease on vines cultivar Carignane plants at 6.25 ppm measured 96 hr post fungal inoculation relative to untreated control. In short, it runs like this: as §1
Assay [23] relates to Puccinia graminis f. tritici. The assay is described as follows: Antifungal activity against Puccinia graminis f. tritici assessed as inhibition of wheat stem rust disease on wheat cultivar Yuma at 100 ppm measured 96 hr post fungal inoculation relative to untreated control. In short, it runs like this: as §1
Assay [24] relates to Plasmopara viticola. As to the kind of experiment: Antifungal activity against Plasmopara viticola assessed as inhibition of grape downy mildew disease on vines cultivar Carignane plants at 6.25 ppm measured 24 hr post fungal inoculation relative to untreated control. In short, it runs like this: as §1
For assay [25], the system named is Puccinia graminis f. tritici. The assay is described as follows: Antifungal activity against Puccinia graminis f. tritici assessed as inhibition of wheat stem rust disease on wheat cultivar Yuma at 25 ppm measured 96 hr post fungal inoculation relative to untreated control. In outline: as §1
In assay [26] the test system is Zymoseptoria tritici. The assay is described as follows: Antifungal activity against Zymoseptoria tritici assessed as inhibition of wheat leaf spot disease on wheat cultivar Yuma at 6.25 ppm measured 24 hr post fungal inoculation relative to untreated control. In short, it runs like this:
as §1

Regarding `C=C1[C@@H](C)C[C@@H](OC(=O)/C=C/c2ccccc2)[C@]2(C)[C@@H](C=O)C(C=O)=CC[C@@H]12` [Paxidal], the inhibition at 25 ppm stood at 57% with Phytophthora infestans [1]; 23% with Plasmopara viticola [2]; 0% in the assay with Zymoseptoria tritici [3]; 18% in the assay on Phytophthora infestans [4]; 0% with Parastagonospora nodorum [5]; 0% in assay [8]. Also, the inhibition at 25 ppm in the assay on Plasmopara viticola [9] and with Parastagonospora nodorum [15] was 0% throughout. Further, the inhibition at 100 ppm with Plasmopara viticola [6] was determined as 51%; in the assay with Phytophthora infestans [7], 69%; in the assay on Parastagonospora nodorum [10], 18%; in the assay on Zymoseptoria tritici [11], 7%; in assay [12] it was 0%; with Parastagonospora nodorum [13], 17%. For the same compound, the results for the inhibition at 100 ppm in the assay with Phytophthora infestans [14] and with Plasmopara viticola [16] were 9% and 0%, respectively.
Regarding `C=C1[C@@H](C)C[C@@H](OC(=O)/C=C/c2ccccc2)[C@]2(C)[C@@H]3C(=CC[C@@H]12)[C@@H](OC)O[C@H]3OC`, the inhibition at 25 ppm with Phytophthora infestans [1] is 78%; in the assay on Plasmopara viticola [2] it was 61%; with Zymoseptoria tritici [3] it was 0%; in the assay with Phytophthora infestans [4], 6%; in assay [8], 4%; in the assay with Plasmopara viticola [9], 23%. Besides, the inhibition at 25 ppm (in assay [25]; in the assay on Parastagonospora nodorum [15]) was 0% throughout. The inhibition at 6.25 ppm in the assay with Phytophthora infestans [17] is 47%; with Phytophthora infestans [18], 0%; with Parastagonospora nodorum [19], 0%; in assay [20], 4%; in assay [21], 0%; in the assay with Plasmopara viticola [22], 0%. The inhibition at 6.25 ppm in the assay with Plasmopara viticola [24] was 7%; with Zymoseptoria tritici [26], 0%. The inhibition at 100 ppm was 74% with Plasmopara viticola [6]; 99% with Phytophthora infestans [7]; 0% in the assay with Zymoseptoria tritici [11]; 19% in assay [23]; 71% in [12]; 20% in the assay with Parastagonospora nodorum [13]. Besides, the inhibition at 100 ppm in the assay with Phytophthora infestans [14] turned out to be 14%; with Plasmopara viticola [16] it was 57%.
